Converted amounts (≈) assume the structure as drawn.
How the values were obtained:
[1] = system: Staphylococcus aureus; assay: Antibacterial activity against Staphylococcus aureus ATCC 6538 after 24 hrs by microdilution method; format: functional; conditions: ATCC 6538, 24 h
How it was run: (§1)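 Broth microdilution in 96-well plates. Bacterial suspensions were adjusted in sterile saline to 1.0 × 10⁵ CFU/ml, prepared daily and kept at 4 °C. Compound was added to LB broth with 1.0 × 10⁴ CFU per well and shaken at 160 rpm for 24 h at […] (so in the source). MIC is the lowest concentration with no visible growth under a binocular microscope. OD655 was also read. Duplicate, repeated three times.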

[2] = system: Bacillus cereus; assay: Antibacterial activity against clinical isolate of Bacillus cereus after 24 hrs by microdilution method; format: functional; how it was run: as §1
[3] = system: Micrococcus flavus; assay: Antibacterial activity against Micrococcus flavus ATCC 10240 after 24 hrs by microdilution method; format: functional; conditions: ATCC 10240, 24 h; how it was run: as §1
[4] = system: Listeria monocytogenes; assay: Antibacterial activity against Listeria monocytogenes NCTC 7973 after 24 hrs by microdilution method; format: functional; conditions: NCTC 7973, 24 h; how it was run: as §1
[5] = system: Pseudomonas aeruginosa; assay: Antibacterial activity against Pseudomonas aeruginosa ATCC 27853 after 24 hrs by microdilution method; format: functional; conditions: ATCC 27853, 24 h; how it was run: as §1
[6] = system: Salmonella typhimurium; assay: Antibacterial activity against Salmonella Typhimurium ATCC 13311 after 24 hrs by microdilution method; format: functional, Salmonella enterica subsp. enterica serovar Typhimurium; conditions: Salmonella enterica, ATCC 13311, 24 h; how it was run: as §1
[7] = system: Escherichia coli; assay: Antibacterial activity against Escherichia coli ATCC 35210 after 24 hrs by microdilution method; format: functional; conditions: ATCC 35210, 24 h; how it was run: as §1
[8] = system: Enterococcus faecalis; assay: Antibacterial activity against Enterococcus faecalis isolated from human after 24 hrs by microdilution method; format: functional; how it was run: as §1
[9] = system: Staphylococcus aureus; assay: Antibacterial activity against Staphylococcus aureus ATCC 6538 incubated for 24 hrs followed by serial sub-cultivation for 24 hrs by microdilution method; format: functional; conditions: ATCC 6538, 24 h
How it was run: (§2)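 MBC: after the 24 h LB broth microdilution (1.0 × 10⁴ CFU per well, 160 rpm), wells were serially sub-cultured into fresh broth plates and incubated a further 24 h. MBC is the lowest concentration with no visible growth, taken as 99.5% killing of the original inoculum. Duplicate, repeated three times.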

[10] = system: Bacillus cereus; assay: Antibacterial activity against clinical isolate of Bacillus cereus incubated for 24 hrs followed by serial sub-cultivation for 24 hrs by microdilution; format: functional; how it was run: as §2
[11] = system: Micrococcus flavus; assay: Antibacterial activity against Micrococcus flavus ATCC 10240 incubated for 24 hrs followed by serial sub-cultivation for 24 hrs by microdilution; format: functional; conditions: ATCC 10240, 24 h; how it was run: as §2
[12] = system: Listeria monocytogenes; assay: Antibacterial activity against Listeria monocytogenes NCTC 7973 incubated for 24 hrs followed by serial sub-cultivation for 24 hrs by microdilution; format: functional; conditions: NCTC 7973, 24 h; how it was run: as §2
[13] = system: Pseudomonas aeruginosa; assay: Antibacterial activity against Pseudomonas aeruginosa ATCC 27853 incubated for 24 hrs followed by serial sub-cultivation for 24 hrs by microdilution; format: functional; conditions: ATCC 27853, 24 h; how it was run: as §2
[14] = system: Salmonella typhimurium; assay: Antibacterial activity against Salmonella Typhimurium ATCC 13311 incubated for 24 hrs followed by serial sub-cultivation for 24 hrs by microdilution; format: functional, Salmonella enterica subsp. enterica serovar Typhimurium; conditions: Salmonella enterica, ATCC 13311, 24 h; how it was run: as §2
[15] = system: Escherichia coli; assay: Antibacterial activity against Escherichia coli ATCC 35210 incubated for 24 hrs followed by serial sub-cultivation for 24 hrs by microdilution; format: functional; conditions: ATCC 35210, 24 h; how it was run: as §2
[16] = system: Enterococcus faecalis; assay: Antibacterial activity against Enterococcus faecalis isolated from human incubated for 24 hrs followed by serial sub-cultivation for 24 hrs by microdilution; format: functional; how it was run: as §2
[17] = system: Aspergillus ochraceus; assay: Antifungal activity against Aspergillus ochraceus ATCC 12066 after 72 hrs by serial dilution technique; format: functional; conditions: ATCC 12066, 72 h
How it was run: (§3)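 Modified microdilution in 96-well plates. Fungi were kept on malt agar at 4 °C. Spores were washed off in sterile 0.85% saline with 0.1% Tween 80. Compounds were dissolved at 1 mg/ml in 5% DMSO with 0.1% Tween 80 and added to malt broth with inoculum. Plates were shaken at 160 rpm for 72 h at 28 °C. Duplicate, repeated three times.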

[18] = system: Aspergillus niger; assay: Antifungal activity against Aspergillus niger ATCC 6275 after 72 hrs by serial dilution technique; format: functional; conditions: ATCC 6275, 72 h; how it was run: as §3
[19] = system: Aspergillus flavus; assay: Antifungal activity against Aspergillus flavus ATCC 9643 after 72 hrs by serial dilution technique; format: functional; conditions: ATCC 9643, 72 h; how it was run: as §3
[20] = system: Talaromyces funiculosus; assay: Antifungal activity against Penicillium funiculosum ATCC 36839 after 72 hrs by serial dilution technique; format: functional; conditions: ATCC 36839, 72 h; how it was run: as §3
[21] = system: Penicillium ochrochloron; assay: Antifungal activity against Penicillium ochrochloron ATCC 9112 after 72 hrs by serial dilution technique; format: functional; conditions: ATCC 9112, 72 h; how it was run: as §3
[22] = system: Trichoderma viride; assay: Antifungal activity against Trichoderma viride IAM 5061 after 72 hrs by serial dilution technique; format: functional; conditions: IAM 5061, 72 h; how it was run: as §3
[23] = system: Candida albicans; assay: Antifungal activity against Candida albicans isolated from human after 72 hrs by serial dilution technique; format: functional; how it was run: as §3
[24] = system: Aspergillus ochraceus; assay: Antifungal activity against Aspergillus ochraceus ATCC 12066 incubated for 72 hrs followed by serial sub-cultivation for 72 hrs by serial dilution technique; format: functional; conditions: ATCC 12066, 72 h
How it was run: (§4)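 MFC: material from 72 h malt broth microdilution wells was serially sub-cultured into fresh broth plates and incubated a further 72 h at 28 °C. Fungicidal concentration is taken from growth after sub-culture. Duplicate, repeated three times.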

[25] = system: Aspergillus fumigatus; assay: Antifungal activity against Aspergillus fumigatus isolated from human incubated for 72 hrs followed by serial sub-cultivation for 72 hrs by serial dilution technique; format: functional; how it was run: as §4
[26] = system: Aspergillus niger; assay: Antifungal activity against Aspergillus niger ATCC 6275 incubated for 72 hrs followed by serial sub-cultivation for 72 hrs by serial dilution technique; format: functional; conditions: ATCC 6275, 72 h; how it was run: as §4
[27] = system: Aspergillus flavus; assay: Antifungal activity against Aspergillus flavus ATCC 9643 incubated for 72 hrs followed by serial sub-cultivation for 72 hrs by serial dilution technique; format: functional; conditions: ATCC 9643, 72 h; how it was run: as §4
[28] = system: Talaromyces funiculosus; assay: Antifungal activity against Penicillium funiculosum ATCC 36839 incubated for 72 hrs followed by serial sub-cultivation for 72 hrs by serial dilution technique; format: functional; conditions: ATCC 36839, 72 h; how it was run: as §4
[29] = system: Penicillium ochrochloron; assay: Antifungal activity against Penicillium ochrochloron ATCC 9112 incubated for 72 hrs followed by serial sub-cultivation for 72 hrs by serial dilution technique; format: functional; conditions: ATCC 9112, 72 h; how it was run: as §4
[30] = system: Trichoderma viride; assay: Antifungal activity against Trichoderma viride IAM 5061 incubated for 72 hrs followed by serial sub-cultivation for 72 hrs by serial dilution technique; format: functional; conditions: IAM 5061, 72 h; how it was run: as §4
[31] = system: Candida albicans; assay: Antifungal activity against Candida albicans isolated from human incubated for 72 hrs followed by serial sub-cultivation for 72 hrs by serial dilution technique; format: functional; how it was run: as §4
[32] = system: Pseudomonas aeruginosa; assay: Ratio of ampicillin MIC to compound MIC for Pseudomonas aeruginosa ATCC 27853; format: functional
[33] = system: Aspergillus ochraceus; assay: Ratio of bifonazole to compound for Aspergillus ochraceus ATCC 12066; format: functional
[34] = system: Aspergillus niger; assay: Ratio of bifonazole to compound for Aspergillus niger ATCC 6275; format: functional
[35] = system: Talaromyces funiculosus; assay: Ratio of bifonazole to compound for Penicillium funiculosum ATCC 36839; format: functional
[36] = system: Penicillium ochrochloron; assay: Ratio of bifonazole to compound for Penicillium ochrochloron ATCC 9112; format: functional
[37] = system: Trichoderma viride; assay: Ratio of bifonazole to compound for Trichoderma viride IAM 5061; format: functional
[38] = system: Candida albicans; assay: Ratio of bifonazole to compound for Candida albicans isolated from human; format: functional
[39] = system: Aspergillus ochraceus; assay: Ratio of ketoconazole to compound for Aspergillus ochraceus ATCC 12066; format: functional
[40] = system: Aspergillus fumigatus; assay: Ratio of ketoconazole to compound for Aspergillus fumigatus isolated from human; format: functional
[41] = system: Penicillium ochrochloron; assay: Ratio of ketoconazole to compound for Penicillium ochrochloron ATCC 9112; format: functional
[42] = system: Candida albicans; assay: Ratio of ketoconazole to compound for Candida albicans isolated from human; format: functional
[43] = system: Aspergillus ochraceus; assay: Antifungal activity against Aspergillus ochraceus after 72 hrs by serial dilution technique

CCNc1nc(C)c(C(=O)/C=C/c2cccc([N+](=O)[O-])c2)s1
MIC [1]: 94.6 µM (≈ 30 µg/mL) | MIC [2]: 47.3 µM (≈ 15 µg/mL) | MIC [3]: 63.1 µM (≈ 20 µg/mL) | MIC [4]: 94.6 µM (≈ 30 µg/mL) | MIC [5]: 78.9 µM (≈ 25 µg/mL) | MIC [6]: 47.3 µM (≈ 15 µg/mL) | MIC [7]: 63.1 µM (≈ 20 µg/mL) | MIC [8]: 47.3 µM (≈ 15 µg/mL) | MBC [9]: 94.6 µM (≈ 30 µg/mL) | MBC [10]: 63.1 µM (≈ 20 µg/mL) | MBC [11]: 94.6 µM (≈ 30 µg/mL) | MBC [12]: 94.6 µM (≈ 30 µg/mL) | MBC [13]: 78.9 µM (≈ 25 µg/mL) | MBC [14]: 63.1 µM (≈ 20 µg/mL) | MBC [15]: 78.9 µM (≈ 25 µg/mL) | MBC [16]: 63.1 µM (≈ 20 µg/mL) | MIC [17]: 63.1 µM (≈ 20 µg/mL) | MIC [18]: 63.1 µM (≈ 20 µg/mL) | MIC [19]: 63.1 µM (≈ 20 µg/mL) | MIC [20]: 31.5 µM (≈ 10 µg/mL) | MIC [21]: 63.1 µM (≈ 20 µg/mL) | MIC [22]: 47.3 µM (≈ 15 µg/mL) | MIC [23]: 31.5 µM (≈ 10 µg/mL) | MFC [24]: 78.8 µM (≈ 25 µg/mL) | MFC [25]: 78.8 µM (≈ 25 µg/mL) | MFC [26]: 78.8 µM (≈ 25 µg/mL) | MFC [27]: 78.8 µM (≈ 25 µg/mL) | MFC [28]: 63.1 µM (≈ 20 µg/mL) | MFC [29]: 78.8 µM (≈ 25 µg/mL) | MFC [30]: 63.1 µM (≈ 20 µg/mL) | MFC [31]: 63.1 µM (≈ 20 µg/mL) | Ratio [32]: 10 | Ratio [33]: 10 | Ratio [34]: 10 | Ratio [35]: 10 | Ratio [36]: 10 | Ratio [37]: 10 | Ratio [38]: 10 | Ratio [39]: 10 | Ratio [40]: 10 | Ratio [41]: 10 | Ratio [42]: 10 | MIC [43]: 63.1 µM (≈ 20 µg/mL)

Reference: ChEMBL document CHEMBL1926569, “Novel (E)-1-(4-methyl-2-(alkylamino)thiazol-5-yl)-3-arylprop-2-en-1-ones as potent antimicrobial agents” (2011)
